Laboratory results reported in ChEMBL document CHEMBL2086239, “Synthesis and biological evaluation of combretastatin-amidobenzothiazole conjugates as potential anticancer agents” (Eur J Med Chem, 2012).
Calls of active or inactive are those of the source. The rule behind the calls is not given here.

What was measured:
Format in all cases: functional
COLO 205 [1] = test: Cytotoxicity against human COLO205 cells after 48 hrs assessed as inhibition of cell growth at 10 uM after 48 hrs by SRB assay relative to control; conditions: COLO 205, 48 h, read-out: GI
In short: (§1)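 SRB protein assay in DMEM with 10% FBS at 37 °C, 5% CO2, 100% relative humidity. Cells seeded in 96-well plates, incubated 24 h, then exposed to drug at 10 µM for 48 h and processed per standard protocol. Absorbance read at 560 nm; growth percentage calculated for test wells relative to control wells.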

THP-1 = test: Cytotoxicity against human THP1 cells after 48 hrs assessed as inhibition of cell growth at 10 uM after 48 hrs by SRB assay relative to control; conditions: THP-1, 48 h, read-out: GI; in short: as §1
IMR-32 = test: Cytotoxicity against human IMR32 cells after 48 hrs assessed as inhibition of cell growth at 10 uM after 48 hrs by SRB assay relative to control; conditions: IMR-32, 48 h, read-out: GI; in short: as §1
MCF7 [2] = test: Cytotoxicity against human MCF7 cells after 48 hrs assessed as inhibition of cell growth at 10 uM after 48 hrs by SRB assay relative to control; conditions: MCF7, 48 h, read-out: GI; in short: as §1
HEp-2 = test: Cytotoxicity against human Hep2 cells after 48 hrs assessed as inhibition of cell growth at 10 uM after 48 hrs by SRB assay relative to control; conditions: HEp-2, 48 h, read-out: GI; in short: as §1
PC-3 = test: Cytotoxicity against human PC3 cells after 48 hrs assessed as inhibition of cell growth at 10 uM after 48 hrs by SRB assay relative to control; conditions: PC-3, 48 h, read-out: GI; in short: as §1
MOLT-4 = test: Growth inhibition of human MOLT4 cells after 48 hrs by SRB assay; conditions: MOLT-4, 48 h
In short: (§2)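 NCI 60-cell-line screen: after preliminary screening, tested at five dose concentrations on 59 human tumour lines covering leukemia, lung, colon, CNS, melanoma, ovarian, renal, prostate and breast.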

SR = test: Growth inhibition of human SR cells after 48 hrs by SRB assay
In short: (§3)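 NCI 60-cell-line panel, five-dose testing after preliminary screen; sulforhodamine B protein assay in DMEM with 10% FBS, 37 °C, 5% CO2, 100% humidity. Cells seeded and incubated 24 h before compound addition, then exposed 48 h. Absorbance read at 560 nm; growth percentage relative to control wells; GI50 taken as concentration giving 50% growth inhibition.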

A549 = test: Growth inhibition of human A549 cells after 48 hrs by SRB assay; conditions: A549, 48 h; in short: as §2
HOP-62 = test: Growth inhibition of human HOP62 cells after 48 hrs by SRB assay; conditions: HOP-62, 48 h; in short: as §2
HOP-92 = test: Growth inhibition of human HOP92 cells after 48 hrs by SRB assay; conditions: HOP-92, 48 h; in short: as §2
NCI-H226 = test: Growth inhibition of human NCI-H226 cells after 48 hrs by SRB assay; conditions: NCI-H226, 48 h; in short: as §2
NCI-H322M = test: Growth inhibition of human NCI-H322M cells after 48 hrs by SRB assay; in short: as §2
NCI-H522 = test: Growth inhibition of human NCI-H522 cells after 48 hrs by SRB assay; conditions: NCI-H522, 48 h; in short: as §2
COLO 205 [3] = test: Growth inhibition of human COLO205 cells after 48 hrs by SRB assay; conditions: COLO 205, 48 h; in short: as §2
HT-29 = test: Growth inhibition of human HT-29 cells after 48 hrs by SRB assay; conditions: HT-29, 48 h; in short: as §2
SF-268 = test: Growth inhibition of human SF268 cells after 48 hrs by SRB assay; conditions: SF-268, 48 h; in short: as §2
SF-295 = test: Growth inhibition of human SF295 cells after 48 hrs by SRB assay; conditions: SF-295, 48 h; in short: as §3
SF-539 = test: Growth inhibition of human SF539 cells after 48 hrs by SRB assay; conditions: SF-539, 48 h; in short: as §3
SNB-19 = test: Growth inhibition of human SNB19 cells after 48 hrs by SRB assay; in short: as §3
SNB-75 = test: Growth inhibition of human SNB75 cells after 48 hrs by SRB assay; conditions: SNB-75, 48 h; in short: as §3
Malme-3M = test: Growth inhibition of human MALME-3M cells after 48 hrs by SRB assay; in short: as §2
M14 = test: Growth inhibition of human M14 cells after 48 hrs by SRB assay; conditions: M14, 48 h; in short: as §2
MDA-MB-435 = test: Growth inhibition of human MDA-MB-435 cells after 48 hrs by SRB assay; conditions: MDA-MB-435, 48 h; in short: as §2
SK-MEL-2 = test: Growth inhibition of human SK-MEL-2 cells after 48 hrs by SRB assay; conditions: SK-MEL-2, 48 h; in short: as §3
SK-MEL-28 = test: Growth inhibition of human SK-MEL-28 cells after 48 hrs by SRB assay; in short: as §3
UACC-257 = test: Growth inhibition of human UACC257 cells after 48 hrs by SRB assay; conditions: UACC-257, 48 h; in short: as §3
UACC-62 = test: Growth inhibition of human UACC62 cells after 48 hrs by SRB assay; conditions: UACC-62, 48 h; in short: as §3
OVCAR-3 = test: Growth inhibition of human OVCAR3 cells after 48 hrs by SRB assay; conditions: OVCAR-3, 48 h; in short: as §2
OVCAR-5 = test: Growth inhibition of human OVCAR5 cells after 48 hrs by SRB assay; in short: as §2
OVCAR-8 = test: Growth inhibition of human OVCAR8 cells after 48 hrs by SRB assay; conditions: OVCAR-8, 48 h; in short: as §2
NCI/ADR-RES = test: Growth inhibition of human NCI/ADR-RES cells after 48 hrs by SRB assay; in short: as §2
786-0 = test: Growth inhibition of human 786-0 cells after 48 hrs by SRB assay; conditions: 786-0, 48 h; in short: as §2
RXF 393 = test: Growth inhibition of human RXF393 cells after 48 hrs by SRB assay; conditions: RXF 393, 48 h; in short: as §2
SN12C = test: Growth inhibition of human SN12C cells after 48 hrs by SRB assay; in short: as §3
TK-10 = test: Growth inhibition of human TK10 cells after 48 hrs by SRB assay; conditions: TK-10, 48 h; in short: as §3
Hs-578T = test: Growth inhibition of human Hs578T cells after 48 hrs by SRB assay; in short: as §2
T47D = test: Growth inhibition of human T47D cells after 48 hrs by SRB assay; in short: as §3
MCF7 [4] = test: Cell cycle arrest in human MCF7 cells assessed as accumulation at G1 phase at 4 uM after 24 hrs by FACS analysis (reference value: 58.33%)
MCF7 [5] = test: Cell cycle arrest in human MCF7 cells assessed as accumulation at S phase at 4 uM after 24 hrs by FACS analysis (reference value: 6.79%)
SW-620 = test: Growth inhibition of human SW620 cells after 48 hrs by SRB assay; in short: as §3

## COc1ccc(/C=C\c2cc(OC)c(OC)c(OC)c2)cc1OCC(=O)Nc1nc2ccc(F)cc2s1
COLO 205 [1]
  inhibition of growth at 10 µM: 50%
THP-1
  inhibition of growth at 10 µM: 54%
IMR-32
  inhibition of growth at 10 µM: 77%
MCF7 [2]
  inhibition of growth at 10 µM: 56%
HEp-2
  inhibition of growth at 10 µM: 64%
PC-3
  inhibition of growth at 10 µM: 32%
MOLT-4
  GI50: 3070 nM
SR
  GI50: 2190 nM
A549
  GI50: 5990 nM
HOP-62
  GI50: 5700 nM
HOP-92
  GI50: 5730 nM
NCI-H226
  GI50: 5600 nM
NCI-H322M
  GI50: inactive
NCI-H522
  GI50: 2920 nM
COLO 205 [3]
  GI50: 7780 nM
HT-29
  GI50: 9630 nM
SF-268
  GI50: 7230 nM
SF-295
  GI50: 4290 nM
SF-539
  GI50: 4510 nM
SNB-19
  GI50: inactive
SNB-75
  GI50: 4390 nM
Malme-3M
  GI50: 5220 nM
M14
  GI50: 6820 nM
MDA-MB-435
  GI50: 330 nM
SK-MEL-2
  GI50: 8460 nM
SK-MEL-28
  GI50: inactive
UACC-257
  GI50: 8690 nM
UACC-62
  GI50: 4050 nM
OVCAR-3
  GI50: 9990 nM
OVCAR-5
  GI50: inactive
OVCAR-8
  GI50: 7150 nM
NCI/ADR-RES
  GI50: 2550 nM
786-0
  GI50: 7120 nM
RXF 393
  GI50: 6290 nM
SN12C
  GI50: 4610 nM
TK-10
  GI50: 9890 nM
Hs-578T
  GI50: inactive
T47D
  GI50: 3390 nM
MCF7 [4]
  Activity: 44.28%
MCF7 [5]
  Activity: 13.64%
SW-620
  GI50: inactive

## COc1ccc(/C=C\c2cc(OC)c(OC)c(OC)c2)cc1O [COMBRETASTATIN A4]
COLO 205 [1]
  inhibition of growth at 10 µM: 63%
THP-1
  inhibition of growth at 10 µM: 87%
IMR-32
  inhibition of growth at 10 µM: 89%
MCF7 [2]
  inhibition of growth at 10 µM: 71%
HEp-2
  inhibition of growth at 10 µM: 64%
PC-3
  inhibition of growth at 10 µM: 76%
MOLT-4
  GI50: 3 nM
SR
  GI50: 3 nM
A549
  GI50: 15 nM
HOP-62
  GI50: 2 nM
HOP-92
  GI50: 2 nM
NCI-H226
  GI50: 3 nM
NCI-H322M
  GI50: 3 nM
NCI-H522
  GI50: 1 nM
COLO 205 [3]
  GI50: 100 nM
HT-29
  GI50: 100 nM
SF-268
  GI50: 6 nM
SF-295
  GI50: 3 nM
SF-539
  GI50: 2 nM
SNB-19; SNB-19, 48 h
  GI50: 3 nM
SNB-75
  GI50: 7 nM
Malme-3M
  GI50: 19 nM
M14
  GI50: 2 nM
MDA-MB-435
  GI50: 1 nM
SK-MEL-2
  GI50: 3 nM
SK-MEL-28; SK-MEL-28, 48 h
  GI50: 7 nM
UACC-257
  GI50: 3 nM
UACC-62
  GI50: 5 nM
OVCAR-3
  GI50: 1 nM
OVCAR-5; OVCAR-5, 48 h
  GI50: 100 nM
OVCAR-8
  GI50: 3 nM
NCI/ADR-RES
  GI50: 1 nM
786-0
  GI50: 100 nM
RXF 393
  GI50: 2 nM
SN12C
  GI50: 6 nM
TK-10
  GI50: 100 nM
Hs-578T
  GI50: 1 nM
T47D
  GI50: 10000 nM
MCF7 [4]
  Activity: 24.5%
MCF7 [5]
  Activity: 14.27%
SW-620; SW-620, 48 h
  GI50: 3 nM

## COc1ccc(/C=C\c2cc(OC)c(OC)c(OC)c2)cc1OCC(=O)Nc1ccc2nc(C)sc2c1
COLO 205 [1]
  inhibition of growth at 10 µM: 17%
THP-1
  inhibition of growth at 10 µM: 59%
IMR-32
  inhibition of growth at 10 µM: 62%
MCF7 [2]
  inhibition of growth at 10 µM: 52%
HEp-2
  inhibition of growth at 10 µM: 40%
PC-3
  inhibition of growth at 10 µM: 61%
MOLT-4
  GI50: 2110 nM
SR
  GI50: 2930 nM
A549
  GI50: 2100 nM
HOP-62
  GI50: 3090 nM
HOP-92
  GI50: 2380 nM
NCI-H226
  GI50: 2750 nM
NCI-H322M
  GI50: 6740 nM
NCI-H522
  GI50: 2280 nM
COLO 205 [3]
  GI50: 4400 nM
HT-29
  GI50: 3310 nM
SF-268
  GI50: 3610 nM
SF-295
  GI50: 2450 nM
SF-539
  GI50: 2560 nM
SNB-19; SNB-19, 48 h
  GI50: 3890 nM
SNB-75
  GI50: 1550 nM
Malme-3M
  GI50: 2840 nM
M14
  GI50: 3380 nM
MDA-MB-435
  GI50: 2130 nM
SK-MEL-2
  GI50: 3150 nM
SK-MEL-28; SK-MEL-28, 48 h
  GI50: 3220 nM
UACC-257
  GI50: 1730 nM
UACC-62
  GI50: 2190 nM
OVCAR-3
  GI50: 6320 nM
OVCAR-5; OVCAR-5, 48 h
  GI50: 6690 nM
OVCAR-8
  GI50: 2120 nM
NCI/ADR-RES
  GI50: 2360 nM
786-0
  GI50: 7550 nM
RXF 393
  GI50: 5060 nM
SN12C
  GI50: 3530 nM
TK-10
  GI50: 4210 nM
Hs-578T
  GI50: 4320 nM
T47D
  GI50: 9410 nM
MCF7 [4]
  Activity: 55.2%
MCF7 [5]
  Activity: 7.71%
SW-620; SW-620, 48 h
  GI50: 4700 nM
